Experimental data as given in ChEMBL document CHEMBL3400112, “Design, syntheses, and pharmacological characterization of 17-cyclopropylmethyl-3,14β-dihydroxy-4,5α-epoxy-6α-(isoquinoline-3'-carboxamido)morphinan analogues as opioid receptor ligands” (Bioorg Med Chem, 2015).
pEC50, pIC50, pKi: −log10 of the molar value. Activity calls are given as the source filed them. The rule behind the calls is not given here.

How the values were obtained:
Mus musculus [1] = assay: Antinociceptive activity in Swiss-Webster mouse at 10 mg/kg, sc after 20 mins by warm water tail-flick test relative to control; assay type: functional; details: route subcutaneous
Mus musculus [2] = assay: Antinociceptive activity in sc dosed Swiss-Webster mouse after 20 mins by warm water tail-flick test relative to control; assay type: functional
[3] = target: T1, Kappa-type opioid receptor (Mus musculus, UniProt P33534); assay: Partial agonist activity at mouse KOR expressed in CHO cells after […] by [35S]GTPgammaS binding assay; assay type: functional, cell-based
[4] = target: T2, Delta-type opioid receptor (Mus musculus, UniProt P32300); assay: Agonist activity at mouse DOR expressed in CHO cells after […] by [35S]GTPgammaS binding assay; assay type: functional, cell-based
[5] = target: Delta-type opioid receptor (Mus musculus) (UniProt P32300); assay: Agonist activity at mouse DOR expressed in CHO cells after […] by [35S]GTPgammaS binding assay relative to SNC80; assay type: functional, cell-based
Mu-type opioid receptor [6] = target: T3, Mu-type opioid receptor (Homo sapiens, UniProt P35372); assay: Agonist activity at human MOR expressed in CHO cells assessed as increase in intracellular Ca2+ level after 30 mins by microplate reader analysis; assay type: functional, cell-based
In short: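 Gαqi5-transfected hMOR-CHO cells (DMEM/F12, 10% FBS, hygromycin B, 37 °C/5% CO2), plated 4 h post-transfection, grown 24 h, loaded 30 min with Fluo-4 AM plus probenecid in HBSS:HEPES. Test agent at varying concentrations in triplicate added after 15 s of reading. Fluorescence 494/516 nm over 120 s; at least three independent experiments.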

Mu-type opioid receptor [7] = target: T3, Mu-type opioid receptor; assay: Antagonist activity at human MOR expressed in CHO cells assessed as inhibition of DAMGO-induced increase in intracellular Ca2+ level incubated for 15 mins prior to DAMGO addition by microplate reader analysis; assay type: functional, cell-based
Mus musculus [8] = organism: Mus musculus; assay: Selectivity ratio of Ki for mouse DOR to Ki for mouse MOR
Mus musculus [9] = organism: Mus musculus; assay: Selectivity ratio of Ki for mouse KOR to Ki for mouse MOR
Mu-type opioid receptor [10] = target: T4, Mu-type opioid receptor (Mus musculus, UniProt P42866); assay: Displacement of [3H]naloxane from mouse MOR expressed in CHO cells after […]; assay type: cell-based
[11] = target: T1, Kappa-type opioid receptor; assay: Displacement of [3H]diprenorphine from mouse KOR expressed in CHO cells after […]; assay type: cell-based
[12] = target: T2, Delta-type opioid receptor; assay: Displacement of [3H]naltrindole from mouse DOR expressed in CHO cells after […]; assay type: cell-based
Mu-type opioid receptor [13] = target: T4, Mu-type opioid receptor; assay: Stimulation of mouse MOR expressed in CHO cells after […] by [35S]GTPgammaS binding assay; assay type: functional, cell-based
[14] = target: Mu-type opioid receptor (Mus musculus) (UniProt P42866); assay: Stimulation of mouse MOR expressed in CHO cells after […] by [35S]GTPgammaS binding assay relative to DAMGO; assay type: functional, cell-based
Mus musculus [15] = assay: Reversal of morphine-induced antinociceptive activity in Swiss-Webster mouse at 1 mg/kg, sc administered 5 mins prior to morphine challenge measured after 20 mins by warm water tail-flick test relative to control; assay type: functional
Mus musculus [16] = assay: Reversal of morphine-induced antinociceptive activity in sc dosed Swiss-Webster mouse administered 5 mins prior to morphine challenge measured after 20 mins by warm water tail-flick test relative to control; assay type: functional
[17] = target: T1, Kappa-type opioid receptor; assay: Agonist activity at mouse KOR expressed in CHO cells after […] by [35S]GTPgammaS binding assay; assay type: functional, cell-based
[18] = target: Kappa-type opioid receptor (Mus musculus) (UniProt P33534); assay: Agonist activity at mouse KOR expressed in CHO cells after […] by [35S]GTPgammaS binding assay relative to (+/-)-trans-U50488; assay type: functional, cell-based
Mus musculus [19] = organism: Mus musculus; assay: Selectivity ratio of EC50 for mouse KOR to EC50 for mouse MOR
Mus musculus [20] = organism: Mus musculus; assay: Selectivity ratio of EC50 for mouse DOR to EC50 for mouse MOR
[21] = target: Delta-type opioid receptor (Mus musculus) (UniProt P32300); assay: Agonist activity at mouse DOR expressed in CHO cells after […] by [35S]GTPgammaS binding assay relative to naltrexone; assay type: functional, cell-based
Mus musculus [22] = assay: Reversal of morphine-induced antinociceptive activity in Swiss-Webster mouse assessed as escape jumps at 30 to 100 mg/kg, sc measured after 3 mins up to 20 mins; assay type: functional, organism-based
In short: (§1)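 After 72 h and 30 min habituation in an observation chamber, withdrawal was precipitated by s.c. test agent. Escape jumps and wet-dog shakes counted over 20 min, starting within 3 min of dosing; at least six mice per dose.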

Mus musculus [23] = assay: Reversal of morphine-induced antinociceptive activity in Swiss-Webster mouse assessed as wet-dog shakes at 30 to 100 mg/kg, sc measured after 3 mins up to 20 mins; assay type: functional, organism-based; in short: as §1
Mus musculus [24] = assay: Induction of escape jumps in Swiss-Webster mouse at 30 mg/kg, sc measured after 3 mins up to 20 mins; assay type: organism-based; design: dose 30 mg/kg, route subcutaneous; details: in vivo; in short: as §1
Mus musculus [25] = assay: Induction of wet-dog shakes in Swiss-Webster mouse at 30 mg/kg, sc measured after 3 mins up to 20 mins; assay type: organism-based; design: dose 30 mg/kg, route subcutaneous; details: in vivo; in short: as §1

T2 sequence (P32300 whole entry): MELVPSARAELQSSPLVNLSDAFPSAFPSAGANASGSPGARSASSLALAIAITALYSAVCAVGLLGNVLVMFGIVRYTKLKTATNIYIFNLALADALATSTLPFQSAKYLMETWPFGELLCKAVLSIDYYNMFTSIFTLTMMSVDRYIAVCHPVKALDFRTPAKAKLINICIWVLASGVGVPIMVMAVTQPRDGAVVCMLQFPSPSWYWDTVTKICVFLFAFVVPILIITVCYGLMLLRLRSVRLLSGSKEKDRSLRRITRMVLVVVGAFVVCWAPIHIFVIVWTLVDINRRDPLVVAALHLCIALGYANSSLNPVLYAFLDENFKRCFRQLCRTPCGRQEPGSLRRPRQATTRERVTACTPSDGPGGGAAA
Delta-type opioid receptor (Mus musculus), sequence (P32300 whole entry): as above
T4 sequence (P42866 whole entry): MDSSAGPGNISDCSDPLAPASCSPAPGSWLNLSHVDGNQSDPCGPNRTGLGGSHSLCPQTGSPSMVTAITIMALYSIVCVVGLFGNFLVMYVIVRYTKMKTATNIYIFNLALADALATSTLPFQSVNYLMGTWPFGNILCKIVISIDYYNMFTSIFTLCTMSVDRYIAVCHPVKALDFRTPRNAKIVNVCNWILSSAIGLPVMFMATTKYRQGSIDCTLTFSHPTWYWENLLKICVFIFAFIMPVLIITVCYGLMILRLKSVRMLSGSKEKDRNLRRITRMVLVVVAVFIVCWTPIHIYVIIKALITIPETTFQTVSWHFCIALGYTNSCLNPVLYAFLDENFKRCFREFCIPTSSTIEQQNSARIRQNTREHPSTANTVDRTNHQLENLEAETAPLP
T3 sequence (P35372 whole entry): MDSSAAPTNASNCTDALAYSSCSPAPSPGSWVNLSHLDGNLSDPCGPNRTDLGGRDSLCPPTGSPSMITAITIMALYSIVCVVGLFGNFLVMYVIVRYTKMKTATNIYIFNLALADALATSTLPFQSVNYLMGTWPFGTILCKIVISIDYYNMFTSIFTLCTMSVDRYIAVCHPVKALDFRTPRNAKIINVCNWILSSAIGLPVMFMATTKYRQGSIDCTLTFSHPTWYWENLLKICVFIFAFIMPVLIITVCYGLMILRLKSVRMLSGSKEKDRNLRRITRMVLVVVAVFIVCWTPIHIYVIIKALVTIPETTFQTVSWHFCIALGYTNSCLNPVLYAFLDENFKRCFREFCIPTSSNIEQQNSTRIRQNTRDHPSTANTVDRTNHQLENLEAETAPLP
T1 sequence (P33534 whole entry): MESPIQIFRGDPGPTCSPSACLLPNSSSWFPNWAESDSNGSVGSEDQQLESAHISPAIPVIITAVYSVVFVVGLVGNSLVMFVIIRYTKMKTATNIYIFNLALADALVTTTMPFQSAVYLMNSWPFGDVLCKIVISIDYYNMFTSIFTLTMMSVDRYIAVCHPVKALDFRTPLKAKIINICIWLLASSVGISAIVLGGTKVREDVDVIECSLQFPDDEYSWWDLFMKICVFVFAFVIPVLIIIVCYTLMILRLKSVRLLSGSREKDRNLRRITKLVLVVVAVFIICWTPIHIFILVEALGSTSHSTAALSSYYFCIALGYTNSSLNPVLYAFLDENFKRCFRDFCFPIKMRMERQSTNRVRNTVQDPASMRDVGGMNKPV
Mu-type opioid receptor (Mus musculus), sequence (P42866 whole entry): as the sequence (P42866 whole entry) above
Kappa-type opioid receptor (Mus musculus), sequence (P33534 whole entry): as the sequence (P33534 whole entry) above

In the case of `O=C(N[C@H]1CC[C@@]2(O)[C@H]3Cc4ccc(O)c5c4[C@@]2(CCN3CC2CC2)[C@H]1O5)c1ncc2ccccc2c1O`, the MPE (Mus musculus [1]) was less than 20%.
With `COc1c(C(=O)N[C@H]2CC[C@@]3(O)[C@H]4Cc5ccc(O)c6c5[C@@]3(CCN4CC3CC3)[C@H]2O6)nc(Cl)c2ccccc12` the ED50 (Mus musculus [2]) was 0.73 mg/kg, the pEC50 [3] was 7.58 and the pEC50 [4] was 7.49. For the same molecule, the Emax [5] was 54.8%, the Activity (Mu-type opioid receptor [6]) was “inactive” and the pIC50 (Mu-type opioid receptor [7]) was 7.63. The inhibition (Mu-type opioid receptor [7]) was “Dose-dependent effect”.
For `N#Cc1nc(C(=O)N[C@H]2CC[C@@]3(O)[C@H]4Cc5ccc(O)c6c5[C@@]3(CCN4CC3CC3)[C@H]2O6)cc2ccccc12`, the Ratio Ki (Mus musculus [8]) was 10, the Ratio Ki (Mus musculus [9]) was 131 and the MPE (Mus musculus [1]) was 56.9%.
`O=C(N[C@H]1CC[C@@]2(O)[C@H]3Cc4ccc(O)c5c4[C@@]2(CCN3CC2CC2)[C@H]1O5)c1cc2ccc([N+](=O)[O-])cc2cn1` showed a pKi (Mu-type opioid receptor [10]) of 8.44, a pKi [11] of 7.80 and a pKi [12] of 7.26. The Ratio Ki (Mus musculus [8]) was 4.5, the Ratio Ki (Mus musculus [9]) was 16 and the pEC50 (Mu-type opioid receptor [13]) was 7.37. The Emax [14] was 13.4% and the Activity (Mus musculus [15]) was “inactive”.
In the case of `CN1Cc2ccccc2C[C@H]1C(=O)N[C@H]1CC[C@@]2(O)[C@H]3Cc4ccc(O)c5c4[C@@]2(CCN3CC2CC2)[C@H]1O5`, the Ratio Ki (Mus musculus [8]) was 2.3 and the Ratio Ki (Mus musculus [9]) was 3.2.
In the case of `O=C(N[C@H]1CC[C@@]2(O)[C@H]3Cc4ccc(O)c5c4[C@@]2(CCN3CC2CC2)[C@H]1O5)c1cc2cc([N+](=O)[O-])ccc2cn1`, the pKi (Mu-type opioid receptor [10]) was 8.24, the pKi [11] was 7.55 and the pKi [12] was 7.02. It also gave a Ratio Ki (Mus musculus [8]) of 4.9, a Ratio Ki (Mus musculus [9]) of 16 and a pEC50 (Mu-type opioid receptor [13]) of 7.50. For the same molecule, the Emax [14] was 12.5%, the AD50 (Mus musculus [16]) was 0.92 mg/kg and the MPE (Mus musculus [15]; route subcutaneous) was 8.9%. The pEC50 [17] was 7.20, the Emax [18] was 21.1% and the pEC50 [4] was 6.97. It also gave an Emax [5] of 67.7%, a Ratio EC50 (Mus musculus [19]) of 2 and a Ratio EC50 (Mus musculus [20]) of 3.4. The Ratio [21] was 10, the Activity (Mu-type opioid receptor [6]) was “inactive” and the pIC50 (Mu-type opioid receptor [7]) was 5.56. The inhibition (Mu-type opioid receptor [7]) was “Dose-dependent effect”, the Activity (Mus musculus [22]) was “inactive” and the Activity (Mus musculus [23]) was “inactive”. For the same molecule, the Activity (Mus musculus [24]) was “Non-toxic” and the Activity (Mus musculus [25]) was “Non-toxic”.
For `O=C(N[C@H]1CC[C@@]2(O)[C@H]3Cc4ccc(O)c5c4[C@@]2(CCN3CC2CC2)[C@H]1O5)c1nc(Cl)c2ccccc2c1O`, the Ratio Ki (Mus musculus [8]) was 25 and the Ratio Ki (Mus musculus [9]) was 24.
`O=C(CNC(=O)c1cc2ccccc2cn1)N[C@H]1CC[C@@]2(O)[C@H]3Cc4ccc(O)c5c4[C@@]2(CCN3CC2CC2)[C@H]1O5` gave a Ratio Ki (Mus musculus [8]) of 0.2 and a Ratio Ki (Mus musculus [9]) of 3.4.
